Laboratory results as given in ChEMBL document CHEMBL4396968, “Small-molecule inhibitors of nisin resistance protein NSR from the human pathogen Streptococcus agalactiae” (Bioorg Med Chem, 2019).
Active and inactive are the calls of the source. The calls are words filed in the database; no cut-off is given here. Residues, ends and D or L forms follow the SMILES beside them. *: point of attachment. Boc = CC(C)(C)OC(=O)*; Bn = c1ccc(C*)cc1

Tests used:
Streptococcus agalactiae [1] = test: Inhibition of Streptococcus agalactiae NSR transfected in Lactococcus lactis NZ9000 cells assessed as bacterial growth inhibition at 150 uM incubated for 5 hrs by optical density based assay in presence of 30 nM nisin
Procedure, shortened: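 L. lactis NZ9000 carrying the SaNSR plasmid, and an empty-plasmid control strain, grown overnight in GM17 with 5 µg/ml erythromycin and 1 ng/ml nisin. Diluted to OD595 0.1 and preincubated 30 min at 30 °C, then exposed to compound plus 30 nM nisin for 5 h at 30 °C. Specific inhibition is the OD ratio between strains as %; ≥3 independent experiments.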

Streptococcus agalactiae [2] = test: Inhibition of Streptococcus agalactiae NSR transfected in Lactococcus lactis NZ9000 cells assessed as potentiation of nisin-induced growth inhibition by measuring reduction in nisin IC50 at 120 uM incubated for 5 hrs by optical density based assay relative to nisin alone
Procedure, shortened: (§1)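 SaNSR-expressing L. lactis NZ9000 preincubated at OD595 0.1 with fixed compound (120 or 300 µM), mixed with serial nisin dilutions, and read by OD595 after 5 h at 30 °C. Nisin IC50 taken from dose-response curves. Expressed as % ratio of the IC50 with compound to the IC50 of the same strain without it; ≥3 independent experiments.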

Streptococcus agalactiae [3] = test: Inhibition of Streptococcus agalactiae NSR transfected in Lactococcus lactis NZ9000 cells assessed as potentiation of nisin-induced growth inhibition by measuring reduction in nisin IC50 at 300 uM incubated for 5 hrs by optical density based assay relative to nisin alone; procedure, shortened: as §1
[4] = system: Streptococcus agalactiae COH1; test: Binding affinity to N-terminal 8xHis-tagged Streptococcus agalactiae COH1 NSR30 (30 amino acids deletion at N-terminal transmembrane region) expressed in Escherichia coli BL21 (DE3) cells at 18 mM by STD NMR method; conditions: 1.8 mM, in the assay text read “1.8 mM” for “18 mM”
Procedure, shortened: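 His-tagged SaNSR30 induced with 1 mM IPTG at OD600 0.8–1.0 and expressed overnight at 18 °C. Purified by metal-affinity chromatography with 150 mM histidine elution, then size exclusion in 25 mM MES pH 6, 150 mM NaCl.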

Lactococcus lactis = test: Growth inhibition of Lactococcus lactis NZ9000 transfected with Streptococcus agalactiae NSR at 300 uM incubated for 5 hrs in absence of nisin by optical density based assay; assay type: organism-based; conditions: in vivo

| SMILES | inhibition (Streptococcus agalactiae [1]) [%] | also measured |
| --- | --- | --- |
| CC1CCc2nc(NC(=O)c3ccccc3NC(=O)CSc3nccn3C)sc2C1 (centres undefined) | 1.38 |  |
| CCc1cc(=O)[nH]c(-n2nc(C)cc2NC(=O)C(=O)NCCc2ccccc2)n1 | < 1 |  |
| CCn1c(=O)n(CCC(=O)Nc2nc(-c3ccc4c(c3)CCO4)cs2)c2ccccc21 | < 1 |  |
| N#Cc1ccc(NC(=O)NC(CO)c2ccccc2)cc1 (centres undefined) |  | inhibition (Streptococcus agalactiae [2]): 8.1%; inhibition (Streptococcus agalactiae [3]): 13.5% |
| CC(C)(CO)NC(=O)NCC12CC3CC(CC(C3)C1)C2 |  | inhibition (Streptococcus agalactiae [2]): 4%; inhibition (Streptococcus agalactiae [3]): 8.5% |
| CC(CO)(CO)NC(=O)NC1CCCCC1 |  | inhibition (Streptococcus agalactiae [3]): < 1% |
| CCN(CC)Cc1ccc(CNC(=O)NCc2ccc(Cn3ccnc3)cc2)cc1 | < 1 |  |
| CC(CO)NC(=O)Nc1ccc(C(F)(F)F)cc1 (centres undefined) |  | inhibition (Streptococcus agalactiae [3]): < 1% |
| CCCCn1nc(C(=O)N[C@@H](Cc2c[nH]c3ccccc23)C(=O)O)c2ccccc2c1=O | 3.21 |  |
| O=C(CCn1c(=O)oc2cc(Cl)ccc21)Nc1ccc(N2CCOCC2)nc1 | 19 |  |
| CNC(=O)CNC(=O)c1cccc(S(=O)(=O)NC(C)c2ccccc2)c1 (centres undefined) | 7.92 |  |
| CC(O)C(NC(=O)C(Cc1ccc(OCc2ccccc2)cc1)NC(=O)CNC(=O)OC(C)(C)C)C(N)=O (stereo not drawn) (Boc-Gly-Tyr(Bn)-Thr-NH2; configuration not given here) | 17.5 |  |
| O=C(Nc1ccc(C(F)(F)F)cc1)NC1(CO)CCOCC1 |  | inhibition (Streptococcus agalactiae [2]): < 1%; inhibition (Streptococcus agalactiae [3]): < 1% |
| Cc1cc(C)c(S(=O)(=O)N2CCCC2CNC(=O)C(=O)Nc2ccccc2C#N)c(C)c1 (centres undefined) | < 1 |  |
| CCCC(=O)Nc1ccc(CNC(=O)NCC(CO)Cc2ccc(C)cc2)cc1 (centres undefined) | 19.6 |  |
| O=C(CC[C@H]1NC(=O)c2ccccc2NC1=O)NCc1nc2ccccc2[nH]1 | 9.95 |  |
| COc1ccc(-c2cc(N3CCCN(C(=O)C4(c5ccc(OC)cc5)CC4)CC3)[nH]n2)cc1 | 20.7 | inhibition (Streptococcus agalactiae [3]): 20.5% |
| CC(O)(CNC(=O)NCC[S+]([O-])c1ccccc1)c1ccco1 (centres undefined) | 13.4 |  |
| CC(CO)(CO)NC(=O)Nc1ccc(Cl)c(Br)c1 | 57.9 | inhibition (Streptococcus agalactiae [2]): 50.5%; Activity [4]: Active; growth inhibition (GI) (Lactococcus lactis): Toxic |
| OC(CNc1ccccc1Cl)COc1ccc(OCC(O)CNc2ccccc2Cl)cc1 (centres undefined) | < 1 |  |
| Cc1[nH]c(SCC(=O)Nc2[nH]c(Cc3ccccc3)c(C)c2C#N)nc1Cc1ccccc1 | 15.3 |  |
| O=C(CNC(=O)c1ccc2c(c1)OCO2)NCCc1c[nH]c2ccccc12 | < 1 |  |

| SMILES | inhibition (Streptococcus agalactiae [1]) [%] | also measured |
| --- | --- | --- |
| O=C(NCC(O)c1ccc(O)cc1)C(=O)Nc1ccccc1O (centres undefined) | 13.6 |  |
| CC(C(=O)NC(CO)(CO)CO)c1ccc2c(c1)[nH]c1ccc(Cl)cc12 (centres undefined) | 8.21 |  |
| COc1ccc(C2(CNC(=O)c3cn(C(C)C)c(=O)c4ccccc34)CCOCC2)cc1 | 4.86 |  |
| Cc1ccc2c(c1)-c1c(cnn1CC(=O)NC(C)c1ccc3c(c1)OCCO3)CO2 (centres undefined) | < 1 |  |
| N#Cc1ccc(NC(=O)NCCNC(=O)Nc2ccc(C#N)cc2)cc1 |  | inhibition (Streptococcus agalactiae [3]): < 1% |
| CC(C)NC(=O)Nc1ccc(Cl)cc1 |  | inhibition (Streptococcus agalactiae [3]): < 1% |
| CC(=O)Nc1ccc(NC(=O)CSc2nc3ccccc3c(=O)n2-c2ccccc2)cc1 | 7.58 |  |
| CCC(CC)(CO)NC(=O)Nc1cccc(Oc2ccccc2)c1 |  | inhibition (Streptococcus agalactiae [3]): < 1% |
| CCc1ccc(NC(=O)C(=O)NCC(c2ccc3c(c2)OCO3)N2CCN(C)CC2)cc1 (centres undefined) | 6.03 |  |
| COc1ccc2[nH]cc(CCNC(=O)CC3C(=O)Nc4c3c(=O)n(C)c(=O)n4C)c2c1 (centres undefined) | 11.3 |  |
| O=C(Nc1ccccc1C(F)(F)F)NC(CO)(CO)C(F)(F)F |  | inhibition (Streptococcus agalactiae [2]): < 1%; inhibition (Streptococcus agalactiae [3]): < 1% |
| CCCCc1ccc(NC(=O)CN2C(=O)NC(C)(Cc3ccc(OC)c(OC)c3)C2=O)cc1 (centres undefined) | 14.1 |  |
| O=C(Cn1cnc2c(oc3ccccc32)c1=O)NCc1ccccc1Cn1ccnc1 | < 1 |  |
| COc1ccccc1-n1cc(C(=O)N2Cc3nc[nH]c3CC2C(=O)O)cn1 (centres undefined) | 10.8 |  |
| Cc1ccc(-n2nc(C)c(NC(=O)Cn3cnc4c3c(=O)n(C)c(=O)n4C)c2C)cc1 | 14.2 |  |
| O=C(NCc1ccccc1)C(=Cc1ccc(O)c(O)c1)C(=O)NCc1ccccc1 | 16.9 | inhibition (Streptococcus agalactiae [3]): 32.2% |
| Cc1cc(C)nc(NC(Cc2ccccc2)C(=O)NCc2nc3ccccc3[nH]2)n1 (centres undefined) | < 1 |  |
| COc1ccc(C2(CNC(=O)C(=O)Nc3ccc(Br)cc3)CCOCC2)cc1 | < 1 |  |
| Cc1cc(C)c2c(C)nn(-c3ccc(NC(=O)CCc4nc5ccccc5c(=O)[nH]4)cc3)c2n1 | < 1 | inhibition (Streptococcus agalactiae [3]): 1.9% |
| Cc1cc(C)c2c(=O)n(CC(=O)Nc3ccc(C(C)C)cc3)c(=O)n(Cc3ccco3)c2n1 | < 1 |  |
| CC(CO)NC(=O)Nc1ccc(Cl)cc1 (centres undefined) |  | inhibition (Streptococcus agalactiae [3]): < 1% |
| O=C(CC1NC(=O)c2ccccc2NC1=O)NCc1nc(-c2ccccc2Cl)no1 (centres undefined) | < 1 |  |
